From PubChem BioAssay
In the library only some 1.3% were active in any assay of this set; here they are far more common.
FN deposition inh: fibronectin deposition inhibition; AH1F fibroblasts, Alexa488-fibronectin deposition fluorescence, overnight; AID 743247; inhibition, % at 12.6 µM; 0.086% of 350,000 active;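 active = mean inhibition across replicates of 30% or more, regardless of how many single replicates reach that level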;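 note: positive control wells lacked labelled fibronectin entirely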
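Measured by – fluorescence 485/525 nm · System – AH1F fibroblast monolayer, labelled fibronectin deposition · Amount – 10000 cells per well · Buffer or medium – serum-reduced DMEM (2% serum) · Doses – single dose, pinned · Also added – fluorescent fibronectin at 24 nM final · Schedule – 1 h cell attachment, overnight exposure to compound and label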
RAD54 inh: inhibitors of human RAD54 branch migration; Q92698; RAD54 Holliday junction branch migration, FAM/BHQ fluorescence; inhibition, % at 10.4 µM; 0.14% of 360,000 active;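 active = mean normalized replicate activity at least 40 and at least half of replicates scoring 40 or more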;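 note: 0% = median of neutral control wells and 100% = median of positive control wells; inhibitors cause a drop in the FAM fluorescence signal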
Target sequence (Q92698 whole entry, looked up): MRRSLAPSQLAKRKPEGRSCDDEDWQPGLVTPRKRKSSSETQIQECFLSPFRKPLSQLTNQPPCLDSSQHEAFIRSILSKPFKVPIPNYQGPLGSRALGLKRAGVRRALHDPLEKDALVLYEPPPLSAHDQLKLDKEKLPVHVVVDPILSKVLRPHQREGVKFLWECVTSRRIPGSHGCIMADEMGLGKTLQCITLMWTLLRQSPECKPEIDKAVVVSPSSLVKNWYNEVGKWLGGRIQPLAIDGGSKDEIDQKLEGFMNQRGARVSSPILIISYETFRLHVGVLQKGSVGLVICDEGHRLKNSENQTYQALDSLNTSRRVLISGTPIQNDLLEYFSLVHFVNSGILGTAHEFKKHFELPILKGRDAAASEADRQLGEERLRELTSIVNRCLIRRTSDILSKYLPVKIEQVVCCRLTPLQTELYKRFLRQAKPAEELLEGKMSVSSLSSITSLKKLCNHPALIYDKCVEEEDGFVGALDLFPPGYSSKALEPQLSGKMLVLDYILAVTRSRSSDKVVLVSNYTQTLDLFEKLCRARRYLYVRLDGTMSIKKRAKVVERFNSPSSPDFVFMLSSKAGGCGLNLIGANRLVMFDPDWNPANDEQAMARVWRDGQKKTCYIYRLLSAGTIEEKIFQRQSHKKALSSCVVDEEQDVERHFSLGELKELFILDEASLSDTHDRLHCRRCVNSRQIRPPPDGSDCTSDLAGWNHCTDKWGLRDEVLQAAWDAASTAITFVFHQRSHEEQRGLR
RAD52 anneal inh: RAD52 (human) annealing inhibition. AID 651710. 0.46% of 360,000 active. P43351. recombinant RAD52 DNA annealing, FRET fluorescence. inhibition, % at 18.7 µM;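 active = every replicate showing at least 50% inhibition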
PAX8 reporter: PAX8 transcriptional activity inhibition. 1.2% of 360,000 active. AID 652154. RMG-I TPO-luciferase reporter, SteadyGlo, 24 h. inhibition, % at 12.6 µM;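 active = mean replicate inhibition at least 60% with every replicate also reaching 60%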;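 note: luciferase light reporting Pax8 driven TPO promoter activity; plate controls were median of neutral control wells for no effect and mitoxantrone controls for full effect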
* marks the source's active call; other numbers are inactive results; . = not tested or not shown.

SMILES	FN deposition inh	RAD54 inh	RAD52 anneal inh	PAX8 reporter
COc1ccc(-c2ccc3c(c2)[C@@H]2[C@@H](CCN2C(=O)C2CCC2)[C@H](CO)N3C)cc1	1.1	.	29.3	8.9
C[C@H]1CCCCO[C@H](CN(C)C(=O)Nc2cccc3ccccc23)[C@@H](C)CN([C@@H](C)CO)C(=O)c2cc(NS(=O)(=O)c3ccc(Cl)cc3)ccc2O1	1.9	-3.7	-21.0	81.6*
O=C(Nc1ccc(F)cc1)Nc1ccc(N2CCCC2)c(S(=O)(=O)Nc2ccccc2Cl)c1	-0.3	.	12.1	88.1*
COc1ccc(-c2cn(CC[C@H]3CC[C@@H](NC(=O)Cc4ccccn4)[C@@H](CO)O3)nn2)cc1	.	5.4	-14.6	87.7*
O=C(Nc1nc2ccc(F)cc2s1)c1ccccn1	4.2	.	-36.7	74.7*
CC(=O)c1c(N2CCN(C(=O)c3ccco3)CC2)nc(=S)n(-c2ccccc2)c1C	.	5.1	-8.7	.
O=[N+]([O-])c1ccccc1S(=O)(=O)Oc1ccccc1/C=N/n1cnnc1	-3.0	.	3.2	98.4*
NC(=S)NN=Cc1cc(-c2cccc(N)c2)ccn1	-3.2	5.7	-16.3	94.1*
O=C(C[C@H]1C[C@@H]2c3cc(NC(=O)Nc4ccccc4)ccc3O[C@@H]2[C@@H](CO)O1)NCc1ccncc1	-1.4	-1.5	1.4	-3.5
CC(C)n1nnnc1C1c2ccccc2C(=O)N1CCc1ccc(O)cc1 (centres undefined)	-12.4	.	-22.7	-4.3
COc1ccc(S(=O)(=O)N(C)C[C@@H]2Oc3c(NC(=O)NC(C)C)cccc3C(=O)N([C@H](C)CO)C[C@H]2C)cc1	-24.1	-6.5	-2.7	.
COc1ccc2c3c([nH]c2c1)[C@@H](CO)N(C(=O)Nc1ccc(F)cc1)CC31CN(S(=O)(=O)c2ccc(C)cc2)C1	5.6	.	5.9	68.1*
O=C(NCCc1c[nH]c2ccccc12)c1ccc([N+](=O)[O-])o1	-8.6	2.7	-0.6	71.7*
CC(C)NC(=O)Nc1ccc2c(c1)C(=O)N([C@@H](C)CO)C[C@@H](C)[C@H](CN(C)Cc1ccc(Cl)c(Cl)c1)OCCCC[C@@H](C)O2	10.5	6.1	25.2	20.9
O=C1C=CC(=O)N1CCCCCCN1C(=O)C=CC1=O	47.6*	.	.	109.5*
CCS(=O)(=O)N1CCC2(CC1)CN(Cc1ccc3c(c1)OCO3)[C@H](CO)c1c2c2ccc(OC)cc2n1C	.	.	-11.9	.
Cc1ccc(CCc2nnc(SCC(=O)Nc3cccc(Cl)c3)n2-c2ccccc2)o1	3.1	.	-9.4	91.0*
C[C@H]1CN([C@@H](C)CO)C(=O)c2cc(NS(=O)(=O)c3ccc(F)cc3)ccc2O[C@@H]1CN(C)Cc1ccc(C(F)(F)F)cc1	.	-18.2	-15.1	-11.4
CN(C)Cc1cc(C(C)(C)c2cc(CN(C)C)c(O)c(CN(C)C)c2)cc(CN(C)C)c1O	1.5	101.8*	.	6.3
C[C@H](CO)N1C[C@H](C)[C@H](CN(C)Cc2ccc(Cl)c(Cl)c2)OCCCC[C@H](C)Oc2ccc(NC(=O)Nc3ccc(F)cc3)cc2C1=O	.	-6.4	-7.3	64.4*
CC(C)(O)C#Cc1ccc(CN2CCN(Cc3ccsc3)C(CCO)C2)cc1 (centres undefined)	-6.1	.	-25.9	8.3
CC(=O)c1cccc(Nc2cc(C)nc3ccccc23)c1	-13.0	20.6	8.5	-11.3
C[C@@H]1CN([C@H](C)CO)C(=O)c2cccc(NC(=O)Nc3cccc4ccccc34)c2O[C@@H]1CN(C)S(=O)(=O)c1ccc(Cl)cc1	.	.	-0.3	84.3*
CC[N+]1(C)CCC(O)(/C=C/c2ccccc2)C(C(=O)/C=C/c2ccccc2)C1 (centres undefined)	-0.3	.	14.1	67.5*
C#CCN(C[C@@H]1[C@@H](OC(=O)NCc2ccc(OC)c(OC)c2)[C@@H](OC(=O)NCc2ccc(OC)c(OC)c2)Cn2c(=O)ccc(=O)n21)S(=O)(=O)c1ccc(C)cc1	2.1	-8.3	-4.1	112.8*
SMILES	FN deposition inh	RAD54 inh	RAD52 anneal inh	PAX8 reporter
Cc1ccc(C(=O)c2ccccc2C(=O)OCC(=O)N2CC(C)CC(C)C2)cc1 (centres undefined)	-5.8	-3.4	-2.9	10.0
CCCC(=O)Nc1ccc2c(c1)C(=O)N(C)C[C@H](OC)[C@H](C)CN(C(=O)c1ccccc1F)[C@@H](C)CO2	-1.8	2.8	-0.5	.
O=C(Nc1cccc(C(=O)O)c1)Nc1ccc2c(c1)OCO2	6.4	0.3	-8.5	103.3*
COc1ccc(CN(C)C[C@@H]2OCCCC[C@@H](C)Oc3ccc(NS(=O)(=O)c4ccc(Cl)cc4)cc3C(=O)N([C@@H](C)CO)C[C@@H]2C)cc1	0.5	-8.8	55.6*	6.2
COc1ccc(-c2csc(N(CCCN(C)C)C(=O)c3ccc(C(C)(C)C)cc3)n2)cc1	2.3	3.4	11.3	42.0
Cc1cccnc1C(NC(=O)C1CCN(Cc2ccc(Oc3ccccc3)cc2)CC1)c1ccccc1 (centres undefined)	.	3.8	.	.
CCn1c(SCC(=O)NCCc2ccccc2)nnc1C(C)C	2.0	.	-8.8	20.5
CN1[C@@H]2Cn3c(ccc(-c4ccccc4)c3=O)[C@H]1[C@@H](C(=O)NC1CCCCC1)[C@@H]2CO	.	2.0	3.8	88.6*
C[C@H](CO)N1C[C@H](C)[C@@H](CN(C)Cc2ccc(-c3ccccc3)cc2)OCc2ccccc2-c2c(n(C)c3ccccc23)C1=O	16.4	.	80.1*	51.0
C=CCC[C@H](Cc1ccc(F)cc1)C(=O)OC[C@@H](Cc1c[nH]c2ccccc12)NC(=O)[C@@H](CC=C)CC(=O)N[C@@H](CO)Cc1ccccc1	3.7	2.1	-8.7	77.7*
COc1ccc(C(=O)N/N=C/c2cc(Br)ccc2O)cc1OC	-0.9	.	-13.5	82.5*
N#Cc1ccccc1Cn1c(=O)oc2ccccc21	-1.8	10.4	-28.9	7.9
C[C@@H]1CN([C@@H](C)CO)S(=O)(=O)c2ccc(-c3ccccc3F)cc2O[C@@H]1CN(C)S(C)(=O)=O	6.3	-5.5	-7.3	.
Nc1ccc(Nc2nc(-c3ccncc3)cs2)cc1	.	-11.6	-8.6	.
C[C@H](CO)N1C[C@H](C)[C@H](CN(C)C(=O)CN(C)C)Oc2cc(C#Cc3ccccc3)ccc2S1(=O)=O	15.5	7.6	59.6*	.
C[C@H]1CN([C@@H](C)CO)S(=O)(=O)c2ccc(C#CC3CCCC3)cc2O[C@H]1CN(C)Cc1cccnc1	-5.1	1.6	-6.0	14.2
O=C(NC12CC3CC(CC(C3)C1)C2)c1ccc([N+](=O)[O-])o1	-5.3	2.0	-10.0	98.1*
O=C(Nc1ccc2cn[nH]c2c1)c1c(Cl)cccc1Cl	.	3.3	.	14.2
C[C@H]1CN([C@@H](C)CO)S(=O)(=O)c2ccc(C#CC3CCCCC3)cc2O[C@H]1CN(C)C	-4.9	11.1	53.3*	.
CC(C)c1cc(C(=O)OCC(=O)N2CCN(C(=O)c3ccco3)CC2)c(O)c(C(C)C)c1	-4.7	14.7	-20.8	113.3*
COCC(=O)Nc1ccc2c(c1)C(=O)N(C)[C@@H]1CC[C@@H](CC(=O)Nc3ccccc3)O[C@@H]1CO2	-12.2	-4.4	1.3	-6.3
